Common to all, as to type: cell-based
Assay [1] relates to Non-Hodgkin Lymphoma cell lines. In words: Viability assay. The conditions noted are these: initial screen hits, DLBCL cell lines, Fig. 1A.
The subject of assay [2] is protein synthesis in DLBCL cells. In words: O-propargyl puromycin. The conditions noted are these: concentrations relative to LD50, 4, 16 or 24 hours. Summed up:
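DLBCL cells treated 4, 16 or 24 h with test compound, silvestrol or carboplatin, at concentrations scaled to each agent's LD50. Cells pulsed with O-propargyl puromycin, washed twice in PBS and click-labelled with Alexa-488 azide. Flow cytometry gave mean fluorescence on live-gated cells, normalised to DMSO. Mean ± SEM, n=3; unpaired two-tailed t-tests with Benjamini–Krieger–Yekutieli correction.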

Another assay deals with NIH/3T3 cells. In words: Viability.
Assay [3] concerns SNU-398. In words: Viability assay in SNU-398 cells. The note with it: for type of effect on SNU-398 cells: 72-hour treatment.
Assay [4] relates to SNU-398. In words: Western blot in SNU-398 cells. The conditions noted are these: 16 hours, 200 nM rapamycin, 100 nM silvestrol, 1 μM elatol. For orientation: Immunoblotting shows a protein as a band on a membrane.

`C=C1CC[C@@](C)(c2cc(Br)c(C)cc2O)[C@H]1C` [allolaurinterol, reference compound]: in assay [1], the “activity against non-Hodgkin lymphoma (NHL) cell lines (LD50)” value is greater than 10 µM.

For `N.N.O=C([O-])C1(C(=O)[O-])CCC1.[Pt+2]` [carboplatin], the “protein synthesis measured by incorporation of OPP” value in assay [2] was “no significant decline”. For the same compound, the “change in drug sensitivity on eIF4A1 knockdown” value with NIH/3T3 cells (NIH-3T3 shRLuc vs sh4A1) is given as “no change in drug sensitivity”.

Consider `CC(C)=C[C@@H]1C[C@H](C)c2c(O)cc(C)c3c2C1=C(C)C(=O)C3=O` [elisabatin A, reference compound], for which the “activity against non-Hodgkin lymphoma (NHL) cell lines (LD50)” value in assay [1] is greater than 10 µM.

In the case of `CO[C@H]1C[C@@H]2CC[C@@H](C)[C@@](O)(O2)C(=O)C(=O)N2CCCC[C@H]2C(=O)O[C@H]([C@H](C)C[C@@H]2CC[C@@H](O)[C@H](OC)C2)CC(=O)[C@H](C)/C=C(\C)[C@@H](O)[C@@H](OC)C(=O)[C@H](C)C[C@H](C)/C=C/C=C/C=C/1C` [rapamycin, reference compound], in the assay on SNU-398 [3], the “type of effect on SNU-398 cells” value is listed as “cytostatic”. In the assay on SNU-398 [4], the “activity against mTORC1 targets (phosphorylation of S6 and 4EBP1)” value is “potently inhibits phosphorylation”.

On to `COC(=O)[C@H]1[C@@H](O)[C@@]2(O)c3c(OC)cc(O[C@@H]4O[C@@H]([C@H](O)CO)CO[C@H]4OC)cc3O[C@@]2(c2ccc(OC)cc2)[C@@H]1c1ccccc1` [silvestrol], for which the “protein synthesis measured by incorporation of OPP” value in assay [2] is recorded as “global decline of protein synthesis”. The “type of effect on SNU-398 cells” value in the assay with SNU-398 [3] is on record as “highly cytotoxic”. In addition, in the assay on SNU-398 [3] (SNU-398, 72-hour treatment), the LD50 is 41 nM. In addition, the “activity against mTORC1 targets (phosphorylation of S6 and 4EBP1)” value in the assay on SNU-398 [4] was “no activity”. The “increased potency of silvestrol relative to elatol” value in the assay on NIH/3T3 cells (3T3 fibroblasts, Fig. 5F) is recorded as greater than 500 x.

The values are drawn from PMC6500731 (Clinical cancer research : an official journal of the …, 2018).
